For one data set, the species on record is Homo sapiens. The experiment in a line: Agonist activity at HIF-2 (unknown origin) expressed in bacterial expression system assessed as change in melting temperature at 10 uM measured by thermal shift assay. The following applies: filed as agonist. The procedure, abridged: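 HIF-2–ARNT protein complex (1.5M as printed) with 10 μM compound from DMSO stock, final DMSO 0.1%, in 20 mM Tris pH 8.0, 400 mM NaCl. Read on qPCR instrument with thermal-shift dye. Tm from derivative curve; ΔTm = compound Tm minus blank Tm. Four parallel replicates per compound.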

The test system of data set [1] is 786-0. The experiment in a line: (§1) Agonist activity at HIF-2 in human 786-0-HRE-Luc cells assessed as increase in […] intensity measured after 24 hrs by luciferase reporter gene assay. The class given is cell-based. The following applies: filed as agonist. The procedure, abridged: (§2)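 786-O cells stably transduced with lentiviral HRE-driven firefly luciferase (single clone), grown in RPMI-1640 + 10% FBS. Seeded, allowed to attach, then given compound in DMSO (2 and 20 μM, or a concentration series) for 24 h. Luminescence read with a firefly luciferase reagent; triplicate cultures, mean ± s.d.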

Data set [2] deals with 786-0. Description: Agonist activity at HIF-2 in human 786-0-HRE-Luc cells assessed as increase in […] intensity at 20 uM measured after 24 hrs by luciferase reporter gene assay relative to control. Format: cell-based. The following applies: filed as agonist. The procedure, abridged:
as §2

Data set [3] can be described thus: as §1. The class given is cell-based. The following applies: 786-0, 24 h. The procedure, abridged: as §2
Data set [4] has as its system 786-0. Description: Cytotoxicity against human 786-0-HRE-Luc cells assessed as inhibition of cell proliferation at 20 uM measured after 24 hrs by CCK8 assay. The class given is cell-based. The following applies: 786-0, 24 h.
Data set [5] deals with 786-0. The experiment in a line: Cytotoxicity against human 786-0-HRE-Luc cells assessed as inhibition of cell proliferation at 1 uM measured after 24 hrs by CCK8 assay. Format: cell-based. The following applies: 786-0, 24 h.
In data set [6] the test system is 786-0. The experiment in a line: Agonist activity at HIF-2 in human 786-0-HRE-Luc cells at 2 uM measured after 24 hrs by luciferase reporter gene assay. Format: cell-based. The following applies: filed as agonist. The procedure, abridged: as §2
Data set [7] relates to 786-0. The experiment in a line: Agonist activity at HIF-2 in human 786-0-HRE-Luc cells assessed as increase in […] intensity at 2.2 uM measured after 24 hrs by luciferase reporter gene assay relative to control. The class given is cell-based. The following applies: filed as agonist. The procedure, abridged: as §2
Data set [8] deals with 786-0. The experiment in a line: Agonist activity at HIF-2 in human 786-0-HRE-Luc cells assessed as increase in […] intensity at 6.6 to 20 uM measured after 24 hrs by luciferase reporter gene assay. The following applies: dose 6.6-20 µM. Format: cell-based. The procedure, abridged: as §2

Active and inactive are the calls of the source. The rule behind the calls is not given here.

`O=S1(=O)N=C(Oc2cc(C(F)(F)F)cc(C(F)(F)F)c2)c2ccccc21`: the ΔTm in the data set listed under Homo sapiens is 0.06 °C.

Turning to `O=S1(=O)N=C(Nc2cc(Cl)cc(Cl)c2)c2ccccc21`, the Activity result with 786-0 [1] was “Dose-Dependent Effect”. Further, the thermal shift (ΔTm) in the data set listed under Homo sapiens came to 2.08 °C.

Take `O=S1(=O)N=C(Nc2cc(Br)cc(Br)c2)c2ccccc21`: in the data set with 786-0 [2], the fold change (FC) stood at 1.63. Further, in [3], the EC50 was 1680 nM. Moreover, the Activity entry is “Dose-Dependent Effect” with 786-0 [1] and “Non-Toxic” in the data set with 786-0 [4]. In addition, the ΔTm in the data set listed under Homo sapiens is 2.52 °C.

Turning to `CN(C1=NS(=O)(=O)c2ccccc21)c1cc(C(F)(F)F)cc(C(F)(F)F)c1`, in the data set listed under Homo sapiens, the ΔTm came out at 0.27 °C.

On to `O=S1(=O)N=C(Nc2cc(F)cc(F)c2)c2ccccc21`, for which the Activity result with 786-0 [1] was “Dose-Dependent Effect”. In the data set filed under Homo sapiens, the ΔTm came out at 2.05 °C.

Turning to `Cc1cc(C)cc(NC2=NS(=O)(=O)c3ccccc32)c1`, in the data set with 786-0 [1], the Activity entry is “Dose-Dependent Effect”. The ΔTm in the data set listed under Homo sapiens was found to be 1.93 °C.

On to `COc1cc(NC2=NS(=O)(=O)c3ccccc32)cc(OC)c1`, for which, in the data set on 786-0 [1], the Activity result is “Dose-Dependent Effect”. Moreover, in the data set filed under Homo sapiens, the ΔTm turned out to be 1.89 °C.

Turning to `O=C1N=C(Nc2cc(C(F)(F)F)cc(C(F)(F)F)c2)c2ccccc21`, in the data set listed under Homo sapiens, the ΔTm was 0.03 °C.

Take `O=S1(=O)N=C(Nc2cc(C(F)(F)F)cc(C(F)(F)F)c2)c2ccccc21`: the Activity result in the data set on 786-0 [5] is listed as “Toxic”. The outcome with 786-0 [6] was Active. For the same compound, in the data set on 786-0 [7], the fold change (FC) stood at 1.41. Besides, the EC50 in [3] came out at 440 nM. For the same compound, the result with 786-0 [8] was inactive. Besides, the thermal shift (ΔTm) in the data set filed under Homo sapiens stood at 2.23 °C.

With `O=S1(=O)N=C(Nc2ccccc2)c2ccccc21`, the Activity result in the data set on 786-0 [1] was “Dose-Dependent Effect”. Moreover, the ΔTm in the data set filed under Homo sapiens came to 2 °C.

For the origin of these results see ChEMBL document CHEMBL4818990, “Insight into the binding mode of HIF-2 agonists through molecular dynamic simulations and biological validation” (Eur J Med Chem, 2021).
